Test system: MS2 coat protein
Assay: apparent Kd, MS2 coat protein; higher = weaker binding; RNA-MaP array; FMN 200 µM where present
Method in brief: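 On Illumina sequencing-chip clusters, designs were transcribed by stalled E. coli RNA polymerase and titrated with SNAP-549-labelled MS2 coat protein (0.7 or 1.5 nM, doubling to 3 µM), without and then with constant ligand, in 100 mM Tris-HCl pH 7.5, 80 mM KCl, 4 mM MgCl2, BSA, DTT, yeast tRNA and Tween-20. Apparent Kd is the median of filtered per-cluster curve fits to green signal normalised to red-channel RNA signal and control-cluster median Fmax.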

[1] = designed as: ON switch for flavin mononucleotide, no ligand
[2] = ligand present: flavin mononucleotide, designed as: ON switch for flavin mononucleotide
[3] = designed as: OFF switch for flavin mononucleotide, no ligand
[4] = ligand present: flavin mononucleotide, designed as: OFF switch for flavin mononucleotide

Row | Sequence | apparent Kd [1] | apparent Kd [2] | apparent Kd [3] | apparent Kd [4]
1 | ACAUACAUUCGAGGAUAUCGGUGAACAAAUUAACGAGAAGGCGAUAUAAUGUUUAAUCUUAUAAACAUGAGGAUCACCCAUGUA | 68.5 nM | 28 nM |  | 
2 | UGAUCGAGAGAUCUUAGAUUCUGGUAGGAUAUACAAAAGUUGCGCUUUACAUGAGGAUCACCCAUGUAGAAGGACUAGAGUCUA |  |  | 7.45 nM | 8.66 nM
3 | CAUAUCCAAGGAUAUACGAUGGCUCCUUCCAUCGUGUGACCACAUGAGGAUCACCCAUGUAGAAGGUGGAUAUU |  |  | 23.2 nM | 24 nM
4 | AGUAACAGAGGAUAUACUGUUUUAUGUGUUUGUUAUUUUGAACAUGAGGAUCACCCAUGUAGAAGGCUGAAUAA |  |  | 22.2 nM | 21.3 nM
5 | GAUCCACAUGAGGAUCACCCAUGUGAGGAUAUGAUACUAUGUACUUCGGUACAUAGUAUCAGAAGGCAUAUUGA |  |  | 44 nM | 75.7 nM
6 | AAUAUGUUGCAGAAGGUUAUUUUUAUAACGAUCCAUGUGACAUGAGGAUCACCCAUGUAAUUGAUGAAGGAUAUGCAAUAUAUU |  |  | 6.72 nM | 6.45 nM
7 | AUCAGCUCGUCAGGAUAUACGUCACUGCGUCAGGAGUGUGGUAAGAUCACAUGAGGAUCACCCAUGUAGAAGGGACGAGCUGAU |  |  | 16.6 nM | 298 nM
8 | GUACUGUAGUGAGGAUAUACGAGAUCGAUAGAUCGGCGAUCCAAUAAUACAUGAGGAUCACCCAUGUAGAAGGCACUUCAGUAC |  |  | 7.07 nM | 99 nM
9 | AAAAAACAUGAGGAUCACCCAUGUAAAAAAAUCGCAGGAUAUACGGUCGCGAAAGCGACCGUAGAAGGGCGAUCCU | 251 nM | 94.8 nM |  | 
10 | GAGCUAUGAGGAUAUGCAUAUAUACGGUUUCGUGUGGUACUACAUGAGGAUCACCCAUGUAGAAGGCGUGGCAG |  |  | 17.4 nM | 17.9 nM
11 | GCGCUACAUGAGGAUCACCCAUGUGCGAACGCACGAGGAUAUGCAUGGGCUAAUGCUGGUGCAGAAGGCGUGGCGC | 31.8 nM | 22.6 nM |  | 
12 | AGGGAGUUAGGAUAUGCUGCUCGUCACUUGCGUGAUGAGUAGCAGAAGGAACAUGAGGAUCACCCAUGUAAAGA |  |  | 34.9 nM | 28.8 nM
13 | UUACAUACAAAGGUACAUGAGGAUCACCCAUGUUUGUUGGGAAGAAGGGUAACAGUACUACAUUUAUAGGAUAUUUCACAAAUA | 95.5 nM | 64 nM |  | 
14 | AACAUGGUACAGAAGGGCAAUUUAUUUAUUUAUUAUUUAGAACAGCAUUGCAGGAUAUGUUUAACAUGAGGAUCACCCAUGUAC | 84.4 nM | 15.8 nM |  | 
15 | GUACUACAUGAGGAUCACCCAUGUCAGGAUAUGUGAAUUUCAUCAAAAGAUGAAAUUUGCAGAAGGGACAGUAC |  |  | 25.3 nM | 33.9 nM
16 | UGCCGUUGAGGAUAUACAUUGAAUAAGAUUCAUGUAAAACUACAUGAGGAUCACCCAUGUAGAAGGCAAUGGCU |  |  | 18.3 nM | 29.6 nM
17 | CUCAGACAUGAGGAUCACCCAUGUUAGGAUAUAUAAAAGAGCGGCAGAGCGCUCUUCCAUAGAAGGAGCAGUGU |  |  | 27.2 nM | 27.7 nM
18 | UUAGAGAAGGAGGAUAUGCUGUUCUGUCACGUAGCAGAAGGCCUUACAUGAGGAUCACCCAUGUUGAUCCCAGU |  |  | 618 nM | 576 nM
19 | GAGUGGAGGAAAGGAUAUACAAUGAUAAUCACAGUAGAAGGUUCUAACAUGAGGAUCACCCAUGUAGGACUAUACCAGAGAGGG | 13.1 nM | 12.5 nM |  | 
20 | GCCAUCGCAUGAGGAUAUGCUCCGGUUUCCGGAGCAGAAGGCAUGUCGUAAGACAUGAGGAUCACCCAUGUAGUUAAGAUGGCA | 1100 nM | 54.7 nM |  | 
21 | UUGGUGUCAGGAUAUGCUUAAUGUGUUUUAUUAUAAUAUAUACAUGAGGAUCACCCAUGUAGAAGGGACGUUGU |  |  | 60.6 nM | 53.2 nM

Row | Sequence | apparent Kd [1] | apparent Kd [2] | apparent Kd [3] | apparent Kd [4]
22 | GUAGAGUAAGGAUAUGUUGAAUAGGAUAGAAUGGUUAGAAAGCAGAAGGUACAUGAGGAUCACCCAUGUAAUGU |  |  | 22.6 nM | 21 nM
23 | CUAUUAUGUGUAGGAUAUGCAUAUUAUUAUUAUGCAGAAGGACAUGAGGAUCACCCAUGUAUAUUAUUAUUAUAUAUUAUAUAU |  |  | 10.7 nM | 11.6 nM
24 | AUCAGCUCGUCAGGAUAUACGUCACUGCGUCAGCAGUGUGGUAAGAUCACAUGAGGAUCACCCAUGUAGAAGGGUCGAGCUGAU |  |  | 17.7 nM | 349 nM
25 | ACAUGAUAUGUAGGAUAUCACAUUAAUUGAUUAAUAUUUCUAUAUAGAAUUUGAGAAGGACAUUUACAUGAGGAUCACCCAUGU |  |  | 10.3 nM | 10.3 nM
26 | AGUGUCAUCGAGAAGGCCUCGACAUGAGGAUCACCCAUGUUGUAAUAUGGGAGGAUAUCGAUGAUACAGCUACGUUUCGUAGCA | 40.3 nM | 13.4 nM |  | 
27 | CGAUAAAGCUGAGGAUAUGAGAAUAGAAAGAAAUCAGAAGGCAGACAUGAGGAUCACCCAUGUGAGUUCUCGAGAUUAGAUAUU |  |  | 25.2 nM | 60.6 nM
28 | CAGUACUGAGGAUAUACAUGAGGAUCACCCAUGUGCCUAAGCUAGGAUACUAGCAUUAGUAGAAGGCAGUACUG |  |  | 12.8 nM | 24.8 nM
29 | GCGUUCUUGUAGAAGGUACUUUCGACAUCUUAUAAACGCUUGACACAUGAGGAUCACCCAUGUUGUAAGGAUAUACAUGAACGC | 6.61 nM | 6.41 nM |  | 
30 | CCGACGCAAGCAGGAUAUCUACUGGCGAUGGUACAUGAGGAUCACCCAUGUAGAGAAGGGCUAAGUGGAAGGAUGAUUUAAAAG |  |  | 113 nM | 97 nM
31 | CAGGUCUGAGGAUAUCCAUCUUCAUACAUGAGGAUCACCCAUGUUUACCUUUGGGUUUUCGGAGAAGGCAGUUUUU |  |  | 273 nM | 370 nM
32 | AAUUUACAGCUAGGAUAUACAUGAGGAUCACCCAUGUAACGAUCGGAUCUUAUGAUCGUGUCCGUGUAGAAGGAGCAAAUAAGA |  |  | 6.97 nM | 7.4 nM
33 | GGAGCCGGUACUGAGGAUAUUCAUAUUAAAACAUGAGGAUCACCCAUGUAGGCCAGAAGGCCUUGGGAGAAGGCAGACCAGCUCG | 391 nM | 26.7 nM |  | 
34 | AAAAAGCGAGGAUAUACAUAGCUAAGACAUGUAAGCGAAAAACAUGAGGAUCACCCAUGUAGAAGGCGCAAAAA |  |  | 17.7 nM | 18.2 nM
35 | CCACGGUAUGUAGGAUAUGCAUAGCAUUGCUAAAAAGAAGGACAUGAGGAUCACCCAUGUAUGUAUUCCAUACUAAUCCCGUGC |  |  | 8.98 nM | 8.06 nM
36 | GAGAAGUCAGGAUAUGCAUGGCGGGACUUGCGUCGUGGCGUGCAGAAGGGACAUGAGGAUCACCCAUGUGGAGC |  |  | 114 nM | 161 nM
37 | UCAAGUAUGUAGGAUAUCGAUGUCGAAAGACAUCGAGAAGGACGUACAUGAGGAUCACCCAUGUAACUUGCAUG |  |  | 296 nM | 270 nM
38 | UGCAUGUAAGGAUAUGCACUGCGCGAGCCUGGCUCGCAAAGGCAGAAGGUACAUGAGGAUCACCCAUGUGAGAA |  |  | 91.5 nM | 99.7 nM
39 | UAGAUGGGAGGAUAUACGUAGAUGCAGAUUCGUGUGGUGCUACAUGAGGAUCACCCAUGUAGAAGGCCCGUCUU |  |  | 17 nM | 98.1 nM
40 | GGAUCCAACACAGGAUAUGCUGGACUUUGUCCAGCAGAAGGGUGACAUGAGGAUCACCCAUGUAAUAGGAUCCAUAUAUUUAAU | 624 nM | 198 nM |  | 
41 | UUUGGGAGCACAGGAUAUGGCGCGUCGACCGCGCCAGAAGGGUGAUUCUGUUGGUGGCCACAUGAGGAUCACCCAUGUGCCUCC | 42.4 nM | 55.3 nM |  | 
42 | AAACAUGUCCGAGGAUAUCUGGAAACAUUUUCAAGAGAAGGCGGACAUGAGGAUCACCCAUGUCUCUCCUCAUCAAAUCCAAUU |  |  | 8.37 nM | 51.1 nM

Source: the EternaBench riboswitch data
